Key:
[1] = melting temperature; fluorescence melt of hairpins on a sequencing array, two-state fit, raised by 9.35 °C to match UV melts; settings: sodium 0.088 M
In short: (§1)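 Melting temperature and folding enthalpy were derived from bootstrapped two-state fits. The fitted temperatures were raised by 9.35 °C to agree with UV melts, and four replicates were combined by inverse variance. The underlying data were Cy3 fluorescence images of library hairpins, with annealed Cy3 and quencher oligos, on a sequenced MiSeq flow cell in 50 mM Na-HEPES pH 8.0, 25 mM NaCl, taken in 2.5 °C steps up to 60 °C, normalised to pre-quench Cy3 and to control constructs.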

[2] = folding enthalpy; higher = less favourable; fluorescence melt of hairpins on a sequencing array, two-state fit; settings: sodium 0.088 M
In short: as §1

GATCGCCTAAGCGATC ((((((....))))))
Tm [1]: 68 °C
folding enthalpy [2]: -40.8 kcal/mol

GTCAAACGAAAGTTGGAC (((.(((....))).)))
Tm [1]: 49.9 °C
folding enthalpy [2]: -24.8 kcal/mol

GAGTCCGAAAGGATTCTC ((((((....)))..)))
Tm [1]: 50.6 °C
folding enthalpy [2]: -24.4 kcal/mol

GATTGTGGAAACACAGTC ((.((((....)))).))
Tm [1]: 42.6 °C
folding enthalpy [2]: -26.4 kcal/mol

GCTTGGCGAAAGCAGAGC (((..((....))..)))
Tm [1]: 54 °C
folding enthalpy [2]: -18.2 kcal/mol

GAGGACGAAAGTCTCTC ((((((....))).)))
Tm [1]: 46.5 °C
folding enthalpy [2]: -18 kcal/mol

GACGCCGAAAGGCCCGTC ((((((....)))..)))
Tm [1]: 37 °C
folding enthalpy [2]: -13.9 kcal/mol

GAGATCCGAAAGGAACTC (((.(((....))).)))
Tm [1]: 50.2 °C
folding enthalpy [2]: -32.2 kcal/mol

GTGTAGCCGAAAGGCCAC (((..(((....))))))
Tm [1]: 47 °C
folding enthalpy [2]: -17.3 kcal/mol

GCGCGCCCGAAAGGGCGC (((..(((....))))))
Tm [1]: 68.4 °C
folding enthalpy [2]: -4.64 kcal/mol

GGCCAACCGAAAGGTGCC (((..(((....))))))
Tm [1]: 50.4 °C
folding enthalpy [2]: -23.8 kcal/mol

GATCCGTACACGGATC ((((((....))))))
Tm [1]: 61.2 °C
folding enthalpy [2]: -43.2 kcal/mol

GCTACAGAAATGTAGC ((((((....))))))
Tm [1]: 55.4 °C
folding enthalpy [2]: -33.1 kcal/mol

GGAACTGGAAACAGTTTC (.(((((....))))).)
Tm [1]: 46.2 °C
folding enthalpy [2]: -27.7 kcal/mol

GCGAGGCGAAAGCGGCGC (((..((....))..)))
Tm [1]: 66.8 °C
folding enthalpy [2]: -38.1 kcal/mol

GGGCATGGAAACATGCTC (.(((((....))))).)
Tm [1]: 55.4 °C
folding enthalpy [2]: -30.1 kcal/mol

GATCTTGCGAAGATC ((((((...))))))
Tm [1]: 42.8 °C
folding enthalpy [2]: -23.7 kcal/mol

GATCTTCGATAAGATC ((((((....))))))
Tm [1]: 40.2 °C
folding enthalpy [2]: -24.7 kcal/mol

GCGGTCGCCGC ((((...))))
Tm [1]: 60.6 °C
folding enthalpy [2]: -5.62 kcal/mol

GGAGCGTCGAAAGACTCC (((..(((....))))))
Tm [1]: 31.4 °C
folding enthalpy [2]: -13.7 kcal/mol

GATCGTCTCACGATC ((((((...))))))
Tm [1]: 57.4 °C
folding enthalpy [2]: -40.6 kcal/mol

GATCCCAGCGGGATC ((((((...))))))
Tm [1]: 68.9 °C
folding enthalpy [2]: -37.9 kcal/mol

CGGCCGGAAACGGGTCCG ((((((....)))..)))
Tm [1]: 50.4 °C
folding enthalpy [2]: -18.6 kcal/mol

GATCCCATCAGGGATC ((((((....))))))
Tm [1]: 65.7 °C
folding enthalpy [2]: -36.3 kcal/mol

GCGTCCTGACGC ((((....))))
Tm [1]: 59.9 °C
folding enthalpy [2]: -35.1 kcal/mol

GCTAGTGGAAACACTAGC (((((((....)))))))
Tm [1]: 61.9 °C
folding enthalpy [2]: -47.7 kcal/mol

GCCAGACCGAAAGGTGGC (((..(((....))))))
Tm [1]: 53.7 °C
folding enthalpy [2]: -42.4 kcal/mol

GCAAGACCGAAAGGTTGC (((..(((....))))))
Tm [1]: 48.2 °C
folding enthalpy [2]: -22.6 kcal/mol

GTATATCGAAAGATCTAC (((.(((....))).)))
Tm [1]: 31.8 °C
folding enthalpy [2]: -19.5 kcal/mol

GATCTCGTGTGAGATC ((((((....))))))
Tm [1]: 53.1 °C
folding enthalpy [2]: -37 kcal/mol

GAGAGGAAACTCTC (((((....)))))
Tm [1]: 44.6 °C
folding enthalpy [2]: -23.4 kcal/mol

CGCTCCGGAAACGGCGCG (((.(((....))).)))
Tm [1]: 56.9 °C
folding enthalpy [2]: -39.5 kcal/mol

GATCGGATTGCCGATC ((((((....))))))
Tm [1]: 55 °C
folding enthalpy [2]: -28.7 kcal/mol

TACTGGAAACAGTA (((((....)))))
Tm [1]: 36.8 °C
folding enthalpy [2]: -15.8 kcal/mol

GAACAGGAAACTGTTC ((((((....))))))
Tm [1]: 52.9 °C
folding enthalpy [2]: -38.4 kcal/mol

GCAAGACGAAAGTCTGC (((.(((....))))))
Tm [1]: 57.7 °C
folding enthalpy [2]: -26.7 kcal/mol

GTCTGAGGAAACTTAGAC ((((.((....)).))))
Tm [1]: 39.9 °C
folding enthalpy [2]: -30.7 kcal/mol

GATCGAAAGCTCGATC ((((((....))))))
Tm [1]: 48.7 °C
folding enthalpy [2]: -29.6 kcal/mol

GACACCGAAAGGTAAGTC ((((((....)))..)))
Tm [1]: 38.5 °C
folding enthalpy [2]: -20.2 kcal/mol

GATCATCATCATGATC ((((((....))))))
Tm [1]: 45 °C
folding enthalpy [2]: -34.8 kcal/mol

GGACATGGAAACGTGTCC (((((.(....).)))))
Tm [1]: 52.6 °C
folding enthalpy [2]: -45.1 kcal/mol

GTTCTTGGAAACAAGAGC (.(((((....))))).)
Tm [1]: 41.5 °C
folding enthalpy [2]: -19.6 kcal/mol

GGAGCCGGAAACGACTCC ((((.((....)).))))
Tm [1]: 52 °C
folding enthalpy [2]: -55.2 kcal/mol

GCGACCGAAAGGTTTCGC ((((((....)))..)))
Tm [1]: 49 °C
folding enthalpy [2]: -24.1 kcal/mol

GGGTCGCGAAAGCGTCCC (((.(((....))).)))
Tm [1]: 67.1 °C
folding enthalpy [2]: -29 kcal/mol

GATCGTATTAACGATC ((((((....))))))
Tm [1]: 55.9 °C
folding enthalpy [2]: -37.1 kcal/mol

GGTGCGGGAAACCGTGCC ((..(((....)))..))
Tm [1]: 53.1 °C
folding enthalpy [2]: -46.1 kcal/mol

GCGCAGCGAAAGCATCGC (((..((....))..)))
Tm [1]: 47.4 °C
folding enthalpy [2]: -9.43 kcal/mol

GAACCCGAAAGGGAGTTC ((((((....)))..)))
Tm [1]: 40 °C
folding enthalpy [2]: -13.7 kcal/mol

GGTAATCCGAAAGGAACC (((..(((....))))))
Tm [1]: 26 °C
folding enthalpy [2]: -19.7 kcal/mol

GATGCAGCGAAAGCTATC (((..(((....))))))
Tm [1]: 24.7 °C
folding enthalpy [2]: -9.06 kcal/mol

GGGACGCGAAAGCGCCC (((.(((....))))))
Tm [1]: 64.7 °C
folding enthalpy [2]: -15.4 kcal/mol

GGAGGCCGAAAGGCTTCC (((.(((....))).)))
Tm [1]: 64.2 °C
folding enthalpy [2]: -28.9 kcal/mol

GACGACGAAAGTCAAGTC ((((((....)))..)))
Tm [1]: 45.9 °C
folding enthalpy [2]: -23.8 kcal/mol

GCGTGGCGAAAGCCTAGC ((..(((....)))..))
Tm [1]: 59.5 °C
folding enthalpy [2]: -20.2 kcal/mol

GGGTGTGGAAACACGTCC ((..(((....)))..))
Tm [1]: 40.1 °C
folding enthalpy [2]: -13.6 kcal/mol

GTCAACGGAAACGTTGAC (((((((....)))))))
Tm [1]: 69 °C
folding enthalpy [2]: -45.2 kcal/mol

GCCTTGACGAAAGTCGGC (((..(((....))))))
Tm [1]: 50.3 °C
folding enthalpy [2]: -16 kcal/mol

GATCACGAAAGTGCTATC ((((((....)))..)))
Tm [1]: 26.1 °C
folding enthalpy [2]: -12.1 kcal/mol

GGACACCGAAAGGTTTCC (((.(((....))).)))
Tm [1]: 48.2 °C
folding enthalpy [2]: -32.8 kcal/mol

GCGGGGCGAAAGCGTCGC (((..((....))..)))
Tm [1]: 67.8 °C
folding enthalpy [2]: -36 kcal/mol

AGAGAGAAATCTCT (((((....)))))
Tm [1]: 23.2 °C
folding enthalpy [2]: -8.28 kcal/mol

GCATACGGAAACGTATAC (.(((((....))))).)
Tm [1]: 34.9 °C
folding enthalpy [2]: -16.9 kcal/mol

GTTCCCCGAAAGGGTAAC (((.(((....))).)))
Tm [1]: 40.9 °C
folding enthalpy [2]: -19.9 kcal/mol

GCCGACGGAAACACCGGC ((((..(....)..))))
Tm [1]: 43.9 °C
folding enthalpy [2]: -20.4 kcal/mol

GTTCAACGAAAGTTTAAC (((.(((....))).)))
Tm [1]: 35.2 °C
folding enthalpy [2]: -22.9 kcal/mol

GTAACAGGAAACCGTTAC (((((.(....).)))))
Tm [1]: 37.5 °C
folding enthalpy [2]: -29.5 kcal/mol

GTGGCCCGAAAGGGCAC (((.(((....))))))
Tm [1]: 62 °C
folding enthalpy [2]: -10.3 kcal/mol

GATCTCTTAGAGATC ((((((...))))))
Tm [1]: 53.1 °C
folding enthalpy [2]: -38.9 kcal/mol

GTGCCCGAAAGGGGACAC ((((((....)))..)))
Tm [1]: 67 °C
folding enthalpy [2]: -12.2 kcal/mol

GTGTAGCGAAAGCTGCAC (((.(((....))).)))
Tm [1]: 63.9 °C
folding enthalpy [2]: -36.6 kcal/mol

GAACACGAAAGTGTATTC ((((((....)))..)))
Tm [1]: 33.6 °C
folding enthalpy [2]: -9.83 kcal/mol

GCAAGGCGAAAGCGCTGC (((..((....))..)))
Tm [1]: 50.2 °C
folding enthalpy [2]: -17.3 kcal/mol

GACAAGCGAAAGCTAGTC (((.(((....))).)))
Tm [1]: 52 °C
folding enthalpy [2]: -23 kcal/mol

GATCCAACGTGGATC ((((((...))))))
Tm [1]: 49.2 °C
folding enthalpy [2]: -31.9 kcal/mol

GGGAGAGAAATCTCCC ((((((....))))))
Tm [1]: 56.4 °C
folding enthalpy [2]: -35 kcal/mol

GACTACGGAAACGTAGCC (.(((((....))))).)
Tm [1]: 44.5 °C
folding enthalpy [2]: -14.1 kcal/mol

GGCTGGGGAAACTCGGCC (((.(.(....).).)))
Tm [1]: 49.4 °C
folding enthalpy [2]: -36.5 kcal/mol

GTCGTCTCGAAAGAGGAC (((..(((....))))))
Tm [1]: 39 °C
folding enthalpy [2]: -21.6 kcal/mol

GATAGTGAAAACTATC ((((((....))))))
Tm [1]: 48.4 °C
folding enthalpy [2]: -30.1 kcal/mol

GATCTACGGGTAGATC ((((((....))))))
Tm [1]: 51.1 °C
folding enthalpy [2]: -42.6 kcal/mol

GATCTCATATGAGATC ((((((....))))))
Tm [1]: 54.2 °C
folding enthalpy [2]: -43.8 kcal/mol

GATTCTGGAAACAGAACC (.(((((....))))).)
Tm [1]: 33.6 °C
folding enthalpy [2]: -17.6 kcal/mol

CGGCGCGGAAACGCCCCG (((.(((....))).)))
Tm [1]: 52 °C
folding enthalpy [2]: -17.5 kcal/mol

GTGCTGCGAAAGCATCAC (((.(((....))).)))
Tm [1]: 52 °C
folding enthalpy [2]: -31.9 kcal/mol

GTTGGACGAAAGTCAAC (((.(((....))))))
Tm [1]: 48.6 °C
folding enthalpy [2]: -17.5 kcal/mol

GCGGTAGGAAACTGCTGC ((.(.((....)).).))
Tm [1]: 45.5 °C
folding enthalpy [2]: -27.5 kcal/mol

GATCAACCCCTTGATC ((((((....))))))
Tm [1]: 45.5 °C
folding enthalpy [2]: -35.2 kcal/mol

GTTTGCGAAAGCATCAAC ((((((....)))..)))
Tm [1]: 27.2 °C
folding enthalpy [2]: -8.63 kcal/mol

GCGTTCGTACGC ((((....))))
Tm [1]: 58.3 °C
folding enthalpy [2]: -22.1 kcal/mol

GACTGGGGAAACCCAGTC (((((((....)))))))
Tm [1]: 66.6 °C
folding enthalpy [2]: -40.3 kcal/mol

GTGTACGAAAGTACCAC ((((((....))).)))
Tm [1]: 44.4 °C
folding enthalpy [2]: -13.3 kcal/mol

GCCGAGCGAAAGCCAGGC (((..((....))..)))
Tm [1]: 62.7 °C
folding enthalpy [2]: -24 kcal/mol

Source: the array DNA melting data of Ke et al. (doi:10.1101/2024.01.08.574731)
